Data taken from ChEMBL document CHEMBL3352604, “Development of novel azabenzofuran TRPA1 antagonists as in vivo tools” (Bioorg Med Chem Lett, 2014).
In brackets after ≈: the same amount, converted by molar mass. Activity calls are given as the source filed them. The rule behind the calls is not given here.

Assays:
[1] = Clearance in rat liver microsomes; assay type: ADME; conditions: read-out: CLH
[2] = Solubility in fasted state simulated intestinal fluid at pH 6.8; assay type: ADME
[3] = Solubility in 0.01 N HCl solution in water; assay type: physicochemical
Method in brief: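 Solubility measured in 0.01 N hydrogen chloride solution in water.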

[4] = molecular target: T1, Transient receptor potential cation channel subfamily A member 1 (Rattus norvegicus, UniProt Q6RI86); assay: Agonist activity at rat TRPA1 by [45Ca2+] fluorimetry assay
T1 sequence (Q6RI86 whole entry): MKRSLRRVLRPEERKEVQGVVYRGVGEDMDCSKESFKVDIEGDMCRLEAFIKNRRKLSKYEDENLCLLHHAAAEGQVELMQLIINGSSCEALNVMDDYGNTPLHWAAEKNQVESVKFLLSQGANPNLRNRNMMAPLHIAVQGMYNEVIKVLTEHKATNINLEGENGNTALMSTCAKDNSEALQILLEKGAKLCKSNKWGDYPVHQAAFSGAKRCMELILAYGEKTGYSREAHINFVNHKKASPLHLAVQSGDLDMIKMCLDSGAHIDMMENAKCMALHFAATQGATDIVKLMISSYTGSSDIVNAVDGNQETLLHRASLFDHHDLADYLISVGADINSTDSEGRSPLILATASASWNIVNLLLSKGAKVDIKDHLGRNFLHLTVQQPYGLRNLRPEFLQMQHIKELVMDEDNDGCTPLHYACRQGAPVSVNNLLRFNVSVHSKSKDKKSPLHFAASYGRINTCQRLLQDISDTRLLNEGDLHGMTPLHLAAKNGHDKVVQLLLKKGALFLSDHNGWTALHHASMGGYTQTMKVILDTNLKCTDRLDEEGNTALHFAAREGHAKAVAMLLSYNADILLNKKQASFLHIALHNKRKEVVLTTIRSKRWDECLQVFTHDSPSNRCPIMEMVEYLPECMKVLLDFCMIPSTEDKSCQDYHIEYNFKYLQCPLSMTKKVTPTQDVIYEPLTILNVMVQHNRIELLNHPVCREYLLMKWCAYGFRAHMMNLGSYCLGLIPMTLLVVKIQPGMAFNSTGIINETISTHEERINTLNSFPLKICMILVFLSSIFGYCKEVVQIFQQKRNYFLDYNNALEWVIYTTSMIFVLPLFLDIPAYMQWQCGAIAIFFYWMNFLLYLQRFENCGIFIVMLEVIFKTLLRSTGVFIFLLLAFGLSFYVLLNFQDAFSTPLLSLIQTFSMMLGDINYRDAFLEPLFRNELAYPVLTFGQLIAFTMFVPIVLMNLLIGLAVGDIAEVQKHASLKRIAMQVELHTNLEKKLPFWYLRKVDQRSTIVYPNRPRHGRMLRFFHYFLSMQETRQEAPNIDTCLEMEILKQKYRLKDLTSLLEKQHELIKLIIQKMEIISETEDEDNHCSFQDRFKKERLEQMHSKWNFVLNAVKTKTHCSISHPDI

[5] = Solubility in PBS buffer at pH 7.4; assay type: physicochemical
Method in brief: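 Solubility measured in phosphate buffered saline, pH 7.4.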

[6] = Clearance in human liver microsomes; assay type: ADME; conditions: read-out: CLH
[7] = molecular target: T1, Transient receptor potential cation channel subfamily A member 1; assay: Antagonist activity at rat TRPA1 assessed as inhibition of AITC-induced calcium uptake by [45Ca2+] fluorimetry assay
Method in brief: (§1)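 Antagonism read by 45Ca2+ fluorimetry in cells expressing rat or human TRPA1. IC50 determined. Where no IC50 was obtained, % inhibition was measured at a single 2 μM point.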

[8] = molecular target: T2, Transient receptor potential cation channel subfamily A member 1 (Homo sapiens, UniProt O75762); assay: Agonist activity at human TRPA1 by [45Ca2+] fluorimetry assay
T2 sequence (O75762 whole entry): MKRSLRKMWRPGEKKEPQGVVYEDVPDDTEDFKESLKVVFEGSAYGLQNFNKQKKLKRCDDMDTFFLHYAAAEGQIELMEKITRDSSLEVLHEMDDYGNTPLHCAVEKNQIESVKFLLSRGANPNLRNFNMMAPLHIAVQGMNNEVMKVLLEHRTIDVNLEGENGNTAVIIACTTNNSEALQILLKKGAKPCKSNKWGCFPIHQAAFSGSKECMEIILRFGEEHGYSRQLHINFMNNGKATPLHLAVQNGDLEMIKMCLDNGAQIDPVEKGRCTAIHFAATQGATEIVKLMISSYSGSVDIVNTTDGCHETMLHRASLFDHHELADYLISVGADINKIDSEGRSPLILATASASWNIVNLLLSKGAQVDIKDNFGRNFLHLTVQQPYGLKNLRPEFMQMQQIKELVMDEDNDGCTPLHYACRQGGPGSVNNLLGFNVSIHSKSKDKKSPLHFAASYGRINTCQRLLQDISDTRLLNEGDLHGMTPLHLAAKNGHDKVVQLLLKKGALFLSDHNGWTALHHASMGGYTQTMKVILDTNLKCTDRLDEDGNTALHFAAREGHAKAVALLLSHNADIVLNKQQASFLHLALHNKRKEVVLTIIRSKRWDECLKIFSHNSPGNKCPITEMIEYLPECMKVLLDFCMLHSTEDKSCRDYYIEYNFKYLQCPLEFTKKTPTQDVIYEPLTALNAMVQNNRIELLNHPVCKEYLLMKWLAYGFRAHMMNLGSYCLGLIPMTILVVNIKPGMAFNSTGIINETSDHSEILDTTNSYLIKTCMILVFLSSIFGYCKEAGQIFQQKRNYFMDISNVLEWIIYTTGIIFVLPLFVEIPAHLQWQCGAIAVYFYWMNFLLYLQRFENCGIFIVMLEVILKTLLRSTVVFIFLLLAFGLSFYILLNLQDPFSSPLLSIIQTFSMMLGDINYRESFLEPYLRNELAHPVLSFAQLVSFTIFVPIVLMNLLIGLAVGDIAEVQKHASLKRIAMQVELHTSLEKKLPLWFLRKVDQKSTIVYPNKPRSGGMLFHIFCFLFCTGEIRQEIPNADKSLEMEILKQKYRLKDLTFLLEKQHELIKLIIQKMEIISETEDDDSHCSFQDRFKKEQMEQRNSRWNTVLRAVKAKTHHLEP

[9] = molecular target: T2, Transient receptor potential cation channel subfamily A member 1; assay: Antagonist activity at human TRPA1 assessed as inhibition of AITC-induced calcium uptake by [45Ca2+] fluorimetry assay; method in brief: as §1
[10] = molecular target: Transient receptor potential cation channel subfamily A member 1 (Rattus norvegicus) (UniProt Q6RI86); assay: Antagonist activity at rat TRPA1 assessed as inhibition of AITC-induced calcium uptake at 2 uM by [45Ca2+] fluorimetry assay
Transient receptor potential cation channel subfamily A member 1 (Rattus norvegicus), sequence (Q6RI86 whole entry): as the sequence (Q6RI86 whole entry) above
Method in brief: (§2)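 45Ca2+ uptake fluorimetry in cells expressing rat or human TRPA1, run in parallel for both species. The value is single-point percent inhibition at 2 µM test compound, reported when no IC50 was obtained. Compounds were also run without agonist to check for channel agonism.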

[11] = molecular target: T2, Transient receptor potential cation channel subfamily A member 1; assay: Antagonist activity at human TRPA1 assessed as inhibition of AITC-induced calcium uptake at 2 uM by [45Ca2+] fluorimetry assay; method in brief: as §2
Plasma [12] = assay: Unbound plasma concentration in Harlan Sprague-Dawley rat model of AITC-induced flinching at 10 mg/kg, po after 1 hr; assay type: ADME, organism-based; set-up: dose 10 mg/kg, route oral; conditions: in vivo
Method in brief: (§3)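 Male Harlan Sprague-Dawley rats dosed orally in 2% HPMC/1% Tween-80, with a 0.1% AITC paw challenge at 1 h. Unbound plasma concentration determined with n=8, 6 and 8 for the 10, 30 and 100 mg/kg doses respectively.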

Rattus norvegicus [13] = assay: Effect on open filed activity in Harlan Sprague-Dawley rat model of AITC-induced flinching at 30 to 100 mg/kg, po; assay type: organism-based; set-up: dose 30-100 mg/kg, route oral; conditions: in vivo
Rattus norvegicus [14] = species on record: Rattus norvegicus; conditions: Harlan Sprague-Dawley, 30 to 100 mg/kg
[15] = Fraction unbound in rat plasma by equilibrium dialysis method; assay type: ADME, cell-free
[16] = Ratio of unbound plasma concentration in Harlan Sprague-Dawley rat model of AITC-induced flinching at 30 mg/kg, po after 1 hr to IC50 for antagonist activity at rat TRPA1 by [45Ca2+] fluorimetry assay; assay type: organism-based; set-up: dose 30 mg/kg, route oral; conditions: in vivo
Method in brief: (§4)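 Male Harlan Sprague-Dawley rats were dosed orally in 2% HPMC/1% Tween-80. After 1 h, 0.1% AITC was injected into the left ventral hind paw. Unbound plasma concentration was measured (n=8 at 10 and 100 mg/kg, n=6 at 30 mg/kg) and divided by the rat TRPA1 IC50. That IC50 came from a 45Ca2+ fluorimetry antagonism assay in cells expressing rat TRPA1.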

[17] = Oral bioavailability in fasted Sprague-Dawley rat at 30 mg/kg; assay type: ADME, organism-based; conditions: in vivo
Method in brief: (§5)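 Male Sprague-Dawley rats (n = 3) dosed po in 2% HPMC, 1% Tween 80 in H2O, pH 2.2 with MSA. Animals fasted during the PK study.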

[18] = Half life in Sprague-Dawley rat at 0.5 mg/kg, iv; assay type: ADME, organism-based; set-up: dose 0.5 mg/kg, route intravenous; conditions: in vivo
Method in brief: (§6)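 Male Sprague-Dawley rats (n = 3) given 0.5 mg/kg iv in DMSO.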

Rattus norvegicus [19] = assay: fCmax in fed Sprague-Dawley rat at 100 mg/kg, po; assay type: ADME, organism-based; set-up: dose 100 mg/kg, route oral; conditions: in vivo
Method in brief: (§7)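 Male Sprague-Dawley rats (n = 3) dosed po at 100 mg/kg in 2% HPMC, 1% Tween 80 in H2O, pH 2.2 with MSA. Animals fed during the PK study.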

[20] = Volume of distribution at steady state in Sprague-Dawley rat at 0.5 mg/kg, iv; assay type: ADME, organism-based; set-up: dose 0.5 mg/kg, route intravenous; conditions: in vivo, read-out: Vdss; method in brief: as §6
[21] = Ratio of unbound plasma concentration in Harlan Sprague-Dawley rat model of AITC-induced flinching at 10 mg/kg, po after 1 hr to IC50 for antagonist activity at rat TRPA1 by [45Ca2+] fluorimetry assay; assay type: organism-based; set-up: dose 10 mg/kg, route oral; conditions: in vivo; method in brief: as §4
[22] = Ratio of unbound plasma concentration in Harlan Sprague-Dawley rat model of AITC-induced flinching at 100 mg/kg, po after 1 hr to IC50 for antagonist activity at rat TRPA1 by [45Ca2+] fluorimetry assay; assay type: organism-based; set-up: dose 100 mg/kg, route oral; conditions: in vivo; method in brief: as §4
[23] = Ratio of fCmax in fed Sprague-Dawley rat at 100 mg/kg, po to IC50 for antagonist activity at rat TRPA1 by [45Ca2+] fluorimetry assay
Method in brief: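 Male Sprague-Dawley rats (n = 3), fed, were given an oral dose in 2% HPMC, 1% Tween 80 in water, adjusted to pH 2.2 with MSA. The unbound Cmax from this PK study was divided by the rat TRPA1 IC50. That IC50 came from a 45Ca2+ fluorimetry antagonism assay in cells expressing rat TRPA1.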

Plasma [24] = assay: Unbound plasma concentration in Harlan Sprague-Dawley rat model of AITC-induced flinching at 30 mg/kg, po after 1 hr; assay type: ADME, organism-based; set-up: dose 30 mg/kg, route oral; conditions: in vivo; method in brief: as §3
Plasma [25] = assay: Unbound plasma concentration in Harlan Sprague-Dawley rat model of AITC-induced flinching at 100 mg/kg, po after 1 hr; assay type: ADME, organism-based; set-up: dose 100 mg/kg, route oral; conditions: in vivo; method in brief: as §3
Rattus norvegicus [26] = assay: fCmax in fasted Sprague-Dawley rat at 30 mg/kg, po; assay type: ADME, organism-based; set-up: dose 30 mg/kg, route oral; conditions: in vivo; method in brief: as §5
[27] = Clearance in Sprague-Dawley rat at 0.5 mg/kg, iv; assay type: ADME, organism-based; set-up: dose 0.5 mg/kg, route intravenous; conditions: in vivo; method in brief: as §6
[28] = Oral bioavailability in fed Sprague-Dawley rat at 100 mg/kg; assay type: ADME, organism-based; conditions: in vivo; method in brief: as §7
Rattus norvegicus [29] = assay: Unbound clearance in Sprague-Dawley rat at 0.5 mg/kg, iv; assay type: ADME, organism-based; set-up: dose 0.5 mg/kg, route intravenous; conditions: in vivo; method in brief: as §6
Rattus norvegicus [30] = assay: fCmax in fasted Sprague-Dawley rat at 10 mg/kg, po; assay type: ADME, organism-based; set-up: dose 10 mg/kg, route oral; conditions: in vivo; method in brief: as §5
[31] = Oral bioavailability in fasted Sprague-Dawley rat at 10 mg/kg; assay type: ADME, organism-based; conditions: in vivo; method in brief: as §5
Rattus norvegicus [32] = species on record: Rattus norvegicus; conditions: Harlan Sprague-Dawley, 100 mg/kg

Row | SMILES | microsomal CLint [1] [µL/min/mg] | solubility [2] [µg/mL] | solubility [3] [µg/mL] | EC50 [4] [nM] | solubility [5] [µg/mL] | microsomal CLint [6] [µL/min/mg] | IC50 [7] [nM] | EC50 [8] [nM] | IC50 [9] [nM] | other results
1 | S=C1Nc2c(oc3ncccc23)C(c2cccc(OCc3cccnc3)c2)N1 (configuration not stated) | 40 | 21 (≈ 54.1 µM) | 200 (≈ 515 µM) | > 40000 | 15 (≈ 38.6 µM) | 100 | 1300 | > 40000 | 940 | 
2 | COCCCOc1ccnc(C2NC(=S)NC3=C2C(=O)c2ccccc23)c1 (configuration not stated) | 220 | 39 (≈ 102 µM) | 500 (≈ 1310 µM) | > 40000 | 62 (≈ 163 µM) | 43 | > 2000 | > 40000 | > 2000 | inhibition [10]: 0%; inhibition [11]: 1%
3 | COCCCOc1cccc([C@H]2NC(=S)Nc3c2oc2ncccc32)c1 | 90 | 46 (≈ 125 µM) | 28 (≈ 75.8 µM) | > 40000 | 21 (≈ 56.8 µM) | 30 | 45 | > 40000 | 170 | Cp(f) (Plasma [12]): 48 nM; Activity (Rattus norvegicus [13]): Non-toxic; inhibition (Rattus norvegicus [14]): Active; fraction unbound [15]: 0.085; Ratio [16]: 5; bioavailability [17]: 13%; half-life [18]: 1.2 h; fCmax (Rattus norvegicus [19]): 0.612 µM; Vd [20]: 4 L/kg; Ratio [21]: 1; Ratio [22]: 16; Ratio [23]: 14; Cp(f) (Plasma [24]): 220 nM; Cp(f) (Plasma [25]): 740 nM; fCmax (Rattus norvegicus [26]): 0.082 µM; clearance [27]: 50 mL/min/kg; bioavailability [28]: 79%; CL free (Rattus norvegicus [29]): 600 mL/min/kg
4 | COCCCOc1cccc([C@@H]2NC(=S)Nc3c2oc2ncccc32)c1 |  |  |  |  |  |  |  |  | > 40000 | inhibition (Rattus norvegicus [32]): inactive; Cp(f) (Plasma [25]): 370 nM

Continued, in another order:

Row | microsomal CLint [1] [µL/min/mg] | solubility [2] [µg/mL] | solubility [3] [µg/mL] | EC50 [4] [nM] | solubility [5] [µg/mL] | microsomal CLint [6] [µL/min/mg] | IC50 [7] [nM] | EC50 [8] [nM] | IC50 [9] [nM] | SMILES | other results
5 |  | 23 (≈ 60.5 µM) | 1 (≈ 2.63 µM) | > 40000 | 10 (≈ 26.3 µM) |  | 28 | > 40000 | 30 | COCCCOc1cccc(C2NC(=S)NC3=C2C(=O)c2ccccc23)c1 (racemic) | 
6 | 230 | 12 (≈ 31.5 µM) | 5 (≈ 13.1 µM) | > 40000 | 4 (≈ 10.5 µM) | 150 | 19 | > 40000 | 26 | COCCCOc1cccc([C@H]2NC(=S)NC3=C2C(=O)c2ccccc23)c1 | fraction unbound [15]: 0.01; fCmax (Rattus norvegicus [30]): 0.005 µM; half-life [18]: 2.1 h; bioavailability [31]: 10%; Vd [20]: 4.7 L/kg; clearance [27]: 48.3 mL/min/kg; CL free (Rattus norvegicus [29]): 4830 mL/min/kg
7 | 140 | 66 (≈ 171 µM) | 14 (≈ 36.2 µM) | > 40000 | 17 (≈ 44 µM) | 70 | 140 | > 40000 | 200 | COCCCOc1cccc(C2NC(=S)Nc3c2oc2c(F)cccc32)c1 (configuration not stated) | 
